Measurements from the EternaBench riboswitch data.

Test system: MS2 coat protein
Experiment: apparent Kd, MS2 coat protein; higher = weaker binding; RNA-MaP array; FMN 200 µM where present
Method in brief: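 Designs on Illumina sequencing-chip clusters, transcribed by stalled E. coli RNA polymerase, were exposed to SNAP-549-labelled MS2 coat protein in doubling steps from 0.7 or 1.5 nM up to 3 µM, without and then with constant ligand. The buffer held 100 mM Tris-HCl pH 7.5, 80 mM KCl, 4 mM MgCl2, BSA, DTT, yeast tRNA and Tween-20. Apparent Kd values are medians of filtered per-cluster binding-curve fits to green signal normalised to red-channel RNA signal and control-cluster median Fmax.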

[1] = designed as: ON switch for flavin mononucleotide, no ligand
[2] = ligand present: flavin mononucleotide, designed as: ON switch for flavin mononucleotide
[3] = designed as: OFF switch for flavin mononucleotide, no ligand
[4] = ligand present: flavin mononucleotide, designed as: OFF switch for flavin mononucleotide

Row | Sequence | apparent Kd [1] [nM] | apparent Kd [2] [nM] | apparent Kd [3] [nM] | apparent Kd [4] [nM]
1 | GUAGCAUACCGAGGAUAUUCAUACCGGAAACGGACAUGAGGAUCACCCAUGUGGCGAAAGCCUUUGGAGAAGGCGGAAUGCUAC | 13.2 | 11.7 |  | 
2 | ACAUGAGGAUCACCCAUGUAGAAUGAAGAAGGAUGUUACUUGAGACUCACCCAUGUACAUAGGACAUAGGAUAUUCUAAUAAUU | 10.1 | 7.83 |  | 
3 | AUAUCUCUAUUAGUUCCAAUACGAACAUGAGGAUCACCCAUGUAGGAUAUGCUAGAAGUUGUGUUGCAGAAGGACAUGUACCUU |  |  | 11.7 | 25.8
4 | UCUCGGAGCAGAGGAUAUUACAUGAGGAUCACCCAUGUAUGAACCAAUAGCUGGAAACAGCAAUGUAAGAAGGCUGCUCCGACA |  |  | 12.4 | 169
5 | GCCUUACCGGUCAGGAUAUACAUUUGUUACUCUUUGUAGAAGGGACAUGAGGAUCACCCAUGUACAUUACAUUC |  |  | 19.1 | 19.2
6 | CGCUACGUUUCGUAGCAGUGUCAUCGAGAAGGCCCUGACAUGAGGAUCACCCAUGUUGUUACAUGGGAGGAUAUCGAUGAUACG | 13 | 5.4 |  | 
7 | UCAACCAGCGCCGGUUAAACAUGAGGAUCACCCAUGUACUCCAGAAGGCCGCCCAAGAACGGAGUGGAGGAUAUGGAGGUUCUC | 46.8 | 38.7 |  | 
8 | UUACUGUAAUAGAAGGGUAUUUGGGUUUUACAUGAGGAUCACCCAUGUUUUAUAGGAUAUGUUUAUAGUUUUUAAUCAAGUUUA |  |  | 91.1 | 68.7
9 | GGUCCGUAACAGAAGGCCGUAACUGGUAGUGGCGGAGGAUAUGUGGGCGGCCCUUGACAACAUGAGGAUCACCCAUGUAUGUAA | 335 | 20.3 |  | 
10 | GGUCCACGAGGAUAUCGAUUAUAGUACAUGAGGAUCACCCAUGUUGUCCAGGUUUCGAUUCGAGAAGGCGUGGGUU |  |  | 54.4 | 39
11 | AUAUCUCAAUUAGAUCCAAUACGAACAUGAGGAUCACCCAUGUAGGAUAUGCUAGAAGUUGUGUUGCAGAAGGACAUAUACCUU |  |  | 41.4 | 38.6
12 | AACAGCUCGUCAGGAUAUAUUAUAAUAAUACGGCAGUUUGUACAUGAGGAUCACCCAUGUUGUAUGUAGAAGGGACGAGCUGAA |  |  | 9.86 | 8.91
13 | UUUUUUUAUAAGGAUAUGGGAGUCGAUAGACACCCAGAAGGUAUAACAUGAGGAUCACCCAUGUGUCCUUUUUU |  |  | 21.2 | 24.1
14 | GUAGCUAUCGGAGGAUAUUCAUACCGGAUACGGACAUGAGGAUCACCCAUGUGCCGAAAGGCUUGGGAGAAGGCCGAUAGCUAC | 108 | 16.9 |  | 
15 | CCAUCGAGUGUGAGGAUAUGCUGGUCCUUGGAUCAGCAGAAGGCACAUGAGGAUCACCCAUGUGGAAACGGUGG |  |  | 26.6 | 191
16 | CUUUUGUGAGGAUAUUAGUAGUAAUACAAUAGUAUUACUACUGAGAAGGCACAUGAGGAUCACCCAUGUUCCUC |  |  | 38.2 | 147
17 | GGAGGAGGAGUGAGGAUAUGGUGGUGGAAACACCACCAGAAGGCACAUGAGGAUCACCCAUGUGAAGAAGAGAA |  |  | 18.9 | 24.9
18 | GAUUCACAUGAGGAUCACCCAUGUGAGGAUAUAGUGCAGGAGGUGAAUGUCCACCUCUCUAGAAGGCACACGGG |  |  | 22.3 | 23.6
19 | GGUAUACAUGAGGAUCACCCAUGUCGUAUGACAUGAGGAUAUGUACAGACUUCGGUCUGUACAGAAGGCGUGUGUC | 362 | 158 |  | 
20 | CGAUAAUAUAGUUAUCCGUAGCGAACAUGAGGAUCACCCAUGUAGGAUAUGUUACUAAACUAGUAACAGAAGGGCAUGAGUCUU |  |  | 32.1 | 74.5
21 | UGUGUGUGGGCAGGAUAUGCAUGAAUAUGUAUGAUGUAGUGUGAUGUAACAUGAGGAUCACCCAUGUAGAAGGGCCGGUGUGUG |  |  | 99.3 | 116
22 | GUAGAGUCAGGAUAUACGAAUAGAUCGAAAGAUCAAUCCAUACAUGAGGAUCACCCAUGUAGAAGGGACUCUAC |  |  | 19.3 | 22.7
23 | GAAUUUUUACAGAAGGUGUUUUACAUGAGGAUCACCCAUGUUUUAUUGUUUAAAUUUGUUAUUUACAAGGAUAUGUUCUAUUCU | 26.7 | 19.7 |  | 
24 | AUAGUGCGCGAGAAGGACGUACCACAUGUUGAUCACCGAUAUAAGGAACGUAGGAUAUUGCACAUGAGGAUCACCCAUGUGGAU | 16.6 | 21.3 |  | 
25 | GCGAUGAUCGAGAAGGCCACUACAUGAGGAUCACCCAUGUCGUGGUGUAUUGGAGGAUAUCGAUUGGCGCCUUAUGAGGACAUG |  |  | 5.49 | 8.22
26 | GCGAUUGCGUAGAAGGUACAAUAUAUUUCAUUGUAAGGAUAUACUUACAUGAGGAUCACCCAUGUUAAUGGAAUUUGCAAUCGC | 74.1 | 28.9 |  | 
27 | CGCUCAAGAGAGAAGGAUAGAGUCAGAAGGCGUUACAUGAGGAUCACCCAUGUUUUGUAUAGUAACGAGGAUAUGAAAUGAGCG |  |  | 19.7 | 15
28 | AAAAUCAAGUCAGGAUAUCGUGCGGUUGGUCGUUACAUGAGGAUCACCCAUGUCUUCCGGUAGCUCGAGAAGGGACGUGAGCCC | 18.6 | 8.33 |  | 

Row | Sequence | apparent Kd [1] [nM] | apparent Kd [2] [nM] | apparent Kd [3] [nM] | apparent Kd [4] [nM]
29 | AAUGUCUGAGGAUAUCGAAUAGUGUACAUGAGGAUCACCCAUGUUUUUAUUAGUAUAUUACGAGAAGGCAGUGGAA |  |  | 17.8 | 14.8
30 | GGAAAACAUGAGGAUCACCCAUGUGAGGAUAUCGAUGUCCAGGGCCGGGUGCGGGACUCGAGAAGGCACUUGGA |  |  | 64.5 | 41.6
31 | GGAUAGGACAGAGGAUAUACGUGCUAGAGAUACUAGCCAAAUUUCCUCACAUGAGGAUCACCCAUGUAGAAGGCUGUCCUAUCG |  |  | 6.86 | 84.5
32 | UACAUUUAACAGAAGGCGUUUAUAUUUAACUUACGAGGAUAUGUAUAACAUGAGGAUCACCCAUGUAACUUGGAUAGAAUAUCU | 9.46 | 8.32 |  | 
33 | AAGAUGUAAGGAUAUGCUGCUCGUCACAAAAGUGAUGAGUAGCAGAAGGUACAUGAGGAUCACCCAUGUAGAGA |  |  | 31.4 | 55.7
34 | GGAUAGGACAGAGGAUAUACGUGCUAGAGAUACUAGCAAAAUUUCCUCACAUGAGGAUCACCCAUGUAGAAGGCUGUCCUAUUG |  |  | 15.6 | 460
35 | UGAUUCGAGGCUAAGCCUCCAUCACAGGAUAUGCACGAGACAUGAGGAUCACCCAUGUGGCGAAGGCAGAAGGGUGAUACGUCU | 197 | 24.6 |  | 
36 | UUUGGGUGGCUGGAGGAUAUUCUUGUGGUUACAUGAGGAUCACCCAUGUGUCGCGCGGUACGCGAGGAGAAGGCUGGCGGCCGUU | 327 | 56.2 |  | 
37 | GGUGGACAUGAGGAUCACCCAUGUGAGGAUAUCGGCCGGUUCGUGGUGGCUGGCGUCUCGAGAAGGCGCAUAGU |  |  | 35 | 45.7
38 | GACUCGCGCACAGGAUAUCCACGUAGCGGACGUGGAGAAGGGUGACAUGAGGAUCACCCAUGUACGUGAGUCUAGAUCACUUCC | 40.2 | 22.8 |  | 
39 | AGCAUGCUAGGAUAUACGGGACAUUAGGGUUCGUUGUGUGGACAUGAGGAUCACCCAUGUAGAAGGAGCGUGCA |  |  | 86.6 | 374
40 | GUCAUCGCAUGAGGAUAUGGCACCGUUUCGGUGCCAGAAGGCAUGUCAAAUGACAUGAGGAUCACCCAUGUAGUUAAGAUGGCA | 229 | 17 |  | 
41 | GUGAUCUGAGUGAGGAUAUCCUUUAAGUAAUUGCAGGAGAAGGCACAUGAGGAUCACCCAUGUACAUCUUCGCG |  |  | 36.1 | 119
42 | AGAUUGAAUGAGGAUAUCGAAGCGGGUACGAAGCGAGAAGGCAUGACAUGAGGAUCACCCAUGUAGUGUGGGUU |  |  | 465 | 435
43 | UAUAUAUAGGCAGGAUAUACAUGUAUAUAUAAUAUAUUAUAUAUUAUUACAUGAGGAUCACCCAUGUAGAAGGGCCAUAUUAUA |  |  | 41.3 | 65.9
44 | GAAUAUUCGUGGUACAUGAGGAUCACCCAUGUGUCUUUACAUGAGGAUAUGGAUUCUAAUUGGAUCCAGAAGGCAUGAAUAUUC | 75.5 | 31.2 |  | 
45 | GAUUGAAAAGGAUAUACAUGAGGAUCACCCAUGUGCUUCAGCUAGGAGACUAGCAUUGGUAGAAGGUUUUAAUC |  |  | 22.2 | 43.9
46 | GCGUCAGAAUUAAUUGUGUCAUACAGAAGGCAAUAUUAAGGUUAAGACAUGAGGAUCACCCAUGUUGAGGAUAUGUAGUGACGC |  |  | 10.5 | 18.6
47 | GGACGUUACAUCUACAUGAGGAUCACCCAUGUCUCUUGAGAUGAGGAUAUGUAUACGAAUCGUUUAUAGAAGGCAUGUACGUCC | 39.8 | 46.4 |  | 
48 | CAAGGGCAUGAGAAGGCAUAAUUUAUAAUACCACAUGUUUACAUGAGGAUCACCCAUGUUACCUAUGAGGAUAUCAUGCCUACA |  |  | 14.3 | 13.1
49 | CACAGGGAUUCAGGAUAUAUUAGCCGAGGCCGCGUAGAAGGGAAAUCCUGACAUGAGGAUCACCCAUGUUAACCCACUUUCCAU | 28.2 | 28.8 |  | 
50 | AAGCCUAAUGAGAAGGUGUGUAUAAAUUAUAUACAAGGAUAUCGGUCAAGCAUGAAAACAUGAGGAUCACCCAUGUUAAGGCUU | 5.82 | 5.51 |  | 
51 | UCUGUCGUUGUGAGGAUAUGCCCAAAUAAAAGCGGGCAGAAGGCACAUGAGGAUCACCCAUGUCCUGCGGUUUU |  |  | 21.4 | 237
52 | CUUUAGUGAGGAUAUCAGUAGUAGAACAAUAGUACUACUACUGAGAAGGCACAUGAGGAUCACCCAUGUUCCUC |  |  | 31 | 157
53 | GUCCUUAGCGAGGAUAUCGGGCGGGUUUUUGUUUGAGAAGGCGUGACAUGAGGAUCACCCAUGUGGCGCGUGGG |  |  | 39.2 | 69.7
54 | UUUACAUGAGGAUCACCCAUGUCUUGAAAGAUUAGUUCUGGUGAGGAUAUACAUGAUAAAGAAUUGUAGAAGGCACUGGGUACA | 113 | 33.1 |  | 
55 | UUACCUCAUGAGAAGGACAUGAGGAUCACCCAUGUAGGAUAUCAUGGGUCAGUGGAAUUGAAUCUUCGGAUUCAAUAACUCUAU | 114 | 34.5 |  | 
